Where two headings read alike, the source gives them in different places. Values belong to the molecule of their own block, whether it stands above or below them.
Tests used:
[1] = assay type: in vivo, human; conditions: for Tmax: healthy female subjects, median (range); for bioavailability: oral
Method in brief: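 Healthy female volunteers fasted about 10 h, then took a 100 mg oral tablet. A 13C-labeled microdose (15 µg/ml target, PEG-400 solution diluted in saline, filtered) was infused i.v. 4 h later. Plasma was sampled predose and 1–72 h post-oral, and 5–30 min post-i.v. Concentrations were measured by LC-MS/MS against a 0.0300–15.0 ng/ml calibration (1/x² weighting). Noncompartmental analysis used the actual i.v. dose, assayed from the unflushed infusion line.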

[2] = cited from earlier work
[3] = Stability and adsorption of the venetoclax microdose solution; assay type: physicochemical; conditions: during formulation and process development
CYP3A4 enzyme = conditions: cited from earlier work
[4] = 100 µg 13C-venetoclax solution for IV infusion, N = 11, mean (%CV)
[5] = 100 µg 13C-venetoclax solution for IV infusion, actual dose, N = 11, mean (%CV)
[6] = 100 mg venetoclax oral tablet, fasting, N = 12, mean (%CV)
[7] = female, human, plasma, po, 100 mg

- t 1/2 ([1]; 100 µg 13C-venetoclax solution for IV infusion, N = 11, harmonic mean (pseudo %CV)): 14.4 (5.5) h
- AUCinf [1, 4]: 0.036 (39%) µg·h/ml
- AUCt [1, 4]: 0.034 (37%) µg·h/ml
- Cmax [1, 4]: 0.019 (19%) µg/ml
- AUCinf/dose [1, 5]: 324 (37%) (ng·h/ml)/mg
- AUCt/dose [1, 5]: 310 (36%) (ng·h/ml)/mg
- Cmax/dose [1, 5]: 176 (16%) (ng/ml)/mg
Molecule: [^13C7]‐venetoclax [^13C‐venetoclax]

- AUCinf/dose [1, 6]: 19.3 (45%) (ng·h/ml)/mg
- Cmax/dose [1, 6]: 1.49 (47%) (ng/ml)/mg
- Tmax ([1]; 100 mg venetoclax oral tablet, fasting, N = 12): 4.2 (4.0–6.0) h
- half-life ([1]; female, human, plasma, iv, 100 µg, t 1/2, 100 µg 13C-venetoclax solution for IV infusion, N = 11, harmonic mean (pseudo %CV)): ~14 h
- bioavailability ([1]; female, human, plasma, 100 mg): 5.4%
- AUC(0-inf) [1, 7]: 1930 ng·h/mL
- AUC(0-t) [1, 7]: 1850 ng·h/mL
- Cmax [1, 7]: 149 ng/mL
- Tmax ([1]; female, human, plasma, po, 100 mg, Tmax, 100 mg venetoclax oral tablet, fasting, N = 12): ~4 h
- half-life ([1]; female, human, plasma, po, 100 mg, t 1/2, 100 mg venetoclax oral tablet, fasting, N = 12, harmonic mean (pseudo %CV)): ~14 h
- fraction metabolized by the liver in a single pass ([1]; from hepatic extraction ratio): 6%
- bioavailability ([1]; human, plasma): 18 to 28%
- adsorptive losses on the infusion line [3]: 1 to 2 µg/mL
Molecule: CC1(C)CCC(CN2CCN(c3ccc(C(=O)NS(=O)(=O)c4ccc(NCC5CCOCC5)c([N+](=O)[O-])c4)c(Oc4cnc5[nH]ccc5c4)c3)CC2)=C(c2ccc(Cl)cc2)C1 [venetoclax]
- pharmacokinetic linearity [2]: linear between 150 and 800 mg dose
- terminal half-life [2]: 16 h
- time to reach Cmax after dosing [2]: 6 to 8 h
- metabolism (CYP3A4 enzyme): predominantly metabolized by the CYP3A4 enzyme

From paper PMC8742638 (Clinical and Translational Science, 2021)
